Reference: ChEMBL document CHEMBL5678815 (Clin Cancer Res, 2017)
Active and inactive are the calls of the source. The calls are words filed in the database; no cut-off is given here.

Assays:
[1] = biological target: Dual specificity testis-specific protein kinase 1 (Homo sapiens) (UniProt Q15569); assay: Inhibition of human TESK1 assessed as remaining activity at 1 uM by ATP-competition binding assay relative to control
In short: (§1)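 Single-concentration (1 μM) screen in an ATP-site-dependent competition binding assay (KINOMEscan, outsourced) covering 395 human kinases, mutants included. Non-covalent binding was read as the remaining signal relative to the control signal.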

[2] = tested on: Splenocyte; assay: In vivo inhibition of BCR signaling in female […] mouse assessed as change in CD86 expression at 25 mg/kg, po administered and measured after stimulation with anti-IgM for 18 h by flow cytometry analysis; type: functional, organism-based
In short: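 Female C57BL/6 mice (5/group) received vehicle or 25 mg/kg drug by oral gavage at time zero, with spleens taken at time points from 3 to 24 h. Splenocytes were stimulated ex vivo with goat anti-mouse IgM at 10μg/mL for 18 h at 37°C in 5% CO2, then Fc-blocked and stained for CD19 plus CD69, CD86 or phospho-S6(S235/236), with 7-AAD to exclude dead cells. Read-out was flow cytometry on >5,000 gated CD19+ cells, compared with vehicle.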

[3] = Antileukemic activity against human CLL mononuclear cells xenografted NSG mouse assessed as reduction in spleen cells at 0.3 to 0.16 mg/ml preadministered with compound via drinking water and measured after 3 weeks by flow cytometry analysis relative to control; type: functional, CLL mononuclear cell; set-up: scale not given: the % may be the effect or the level left; conditions: dose 0.3-0.16 mg/ml, at 0.16 to 0.3 mg/mL
In short: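 Primary CLL patient mononuclear cells (1 × 10^8 per mouse) engrafted into NSG mice on day 0 after busulfan priming on day −1. Vehicle or drug was given in drinking water from day −1. Mice were killed 3 weeks after engraftment; spleens homogenized, filtered and RBC-lysed; whole blood collected. Six patients, 2–5 mice per patient; paired t-test per patient.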

[4] = biological target: Serine/threonine-protein kinase LATS1 (Homo sapiens) (UniProt O95835); assay: Inhibition of human LATS1 assessed as remaining activity at 1 uM by ATP-competition binding assay relative to control
In short: (§2)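 Single-point profiling at 1μM in an ATP-site-dependent competition binding assay across a panel of 395 human kinases, including mutant forms. The read-out is kinase binding signal in the presence of test agent, expressed as inhibition relative to the control signal. This screen assessed noncovalent binding interactions.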

[5] = biological target: Cyclin-dependent kinase 7 (Homo sapiens) (UniProt P50613); assay: Inhibition of human CDK7 assessed as remaining activity at 1 uM by ATP-competition binding assay relative to control
In short: (§3)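 KINOMEscan ATP-site-dependent competition binding panel of 395 human kinases, with compound tested at 1 μM. Binding is reported as remaining signal relative to control.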

[6] = tested on: Epidermal growth factor receptor (Homo sapiens), P00533 [L858R,T790M]; assay: Inhibition of human EGFR L858R/T790M mutant assessed as remaining activity at 1 uM by ATP-competition binding assay relative to control
In short: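 KINOMEscan ATP-site-dependent competition binding assay across a 395-kinase human panel including mutants; compound tested at 1μM; binding expressed relative to control signal.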

[7] = biological target: Tyrosine-protein kinase BTK (Homo sapiens) (UniProt Q06187); conditions: dose < 100.0 nM
[8] = biological target: Serine/threonine-protein kinase pim-1 (Homo sapiens) (UniProt P11309); assay: Inhibition of human PIM1 assessed as remaining activity at 1 uM by ATP-competition binding assay relative to control; in short: as §2
[9] = biological target: Serine/threonine-protein kinase 4 (Homo sapiens) (UniProt Q13043); assay: Inhibition of human MST1 assessed as remaining activity at 1 uM by ATP-competition binding assay relative to control; in short: as §2
[10] = biological target: Protein kinase C eta type (Homo sapiens) (UniProt P24723); assay: Inhibition of human PRKCH assessed as remaining activity at 1 uM by ATP-competition binding assay relative to control; in short: as §1
[11] = biological target: Calcium/calmodulin-dependent protein kinase type 1G (Homo sapiens) (UniProt Q96NX5); assay: Inhibition of human CAMK1G assessed as remaining activity at 1 uM by ATP-competition binding assay relative to control; in short: as §3
[12] = biological target: 5'-AMP-activated protein kinase catalytic subunit alpha-1 (Homo sapiens) (UniProt Q13131); assay: Inhibition of human AMPK-alpha1 assessed as remaining activity at 1 uM by ATP-competition binding assay relative to control; in short: as §3
[13] = biological target: Tyrosine-protein kinase HCK (Homo sapiens) (UniProt P08631); assay: Inhibition of human HCK assessed as remaining activity at 1 uM by ATP-competition binding assay relative to control; in short: as §2
[14] = biological target: Tyrosine-protein kinase Fes/Fps (Homo sapiens) (UniProt P07332); assay: Inhibition of human FES assessed as remaining activity at 1 uM by ATP-competition binding assay relative to control; in short: as §2

CC#CC(=O)N1CCC[C@H]1c1nc(-c2ccc(C(=O)Nc3ccccn3)cc2)c2c(N)nccn12 [ACALABRUTINIB]
Activity [1]: 83% | Activity [2]: Active | Activity [3]: 33% | Activity [4]: 93% | Activity [5]: 74% | Activity [6]: 94% | inhibition [7]: Active | Activity [8]: 84% | Activity [9]: 87% | Activity [10]: 87% | Activity [11]: 95% | Activity [12]: 86% | Activity [13]: 62% | Activity [14]: 100%
